Screening data as filed in PubChem.
The list is not random: actives were taken first. Their share in the collection is about 1.5%.
APJ agonist: agonists of human APJ apelin receptor; P35414; CHO-K1 APJ PathHunter beta-arrestin, luminescence; 0% DMSO wells, 100% apelin; activation, % at 20 µM; actives 0.11% (n = 330,000); AID 2520;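 active = activation more than six SD over the plate average, tested at 20 µM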
Target sequence (P35414 whole entry, looked up): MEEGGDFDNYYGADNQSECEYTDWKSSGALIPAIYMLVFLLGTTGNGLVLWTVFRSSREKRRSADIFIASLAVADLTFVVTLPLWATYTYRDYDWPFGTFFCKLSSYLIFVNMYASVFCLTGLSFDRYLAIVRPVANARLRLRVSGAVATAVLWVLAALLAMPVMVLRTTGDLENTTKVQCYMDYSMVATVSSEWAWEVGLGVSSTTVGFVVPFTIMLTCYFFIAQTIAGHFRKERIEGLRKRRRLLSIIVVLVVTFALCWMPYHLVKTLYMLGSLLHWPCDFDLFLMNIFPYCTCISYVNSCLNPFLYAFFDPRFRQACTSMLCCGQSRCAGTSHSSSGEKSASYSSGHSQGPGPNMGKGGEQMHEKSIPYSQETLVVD
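Assay system: CHO-K1 APJ beta-arrestin complementation cell line / Compound: single test compound dose, 20 µM final, 1% DMSO / Times: overnight seeding, 90 min compound at 25 °C, 1 h detection / Technique: beta-gal luminescence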
APJ antag: antagonists of human APJ apelin receptor. CHO-K1 APJ beta-arrestin complementation, luminescence. inhibition, % at 20 µM. actives 0.32% (n = 330,000). AID 2521;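 active = inhibition above about 40% at 20 µM, limit read from the data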;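 note: cells challenged with 10 nM apelin-13 agonist together with compound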
CXCR6 block: CXCR6 (human) receptor inhibition; O00574; CHO-K1 PathHunter CXCR6 beta-arrestin, luminescence; inhibition, % at 20 µM; actives 0.36% (n = 360,000); in the data active = inhibition above about 34%, passing the limit was not always enough;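 note: antagonist mode with CXCL16 agonist at 10 nM final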
EBI2 antag: EBI2 (human) antagonism | actives 0.81% (n = 360,000) | inhibition, % at 5 µM | AID 651636 | EBI2 beta-arrestin recruitment, luminescence, 7a,25-OHC stimulated; in the data active = inhibition above about 38%;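 note: enzyme fragment complementation signal reports receptor beta-arrestin coupling in cells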
CCR6 antag: blocks CCL20-driven beta-arrestin recruitment at human CCR6. CHO-K1 CCR6 PathHunter beta-arrestin, luminescence, CCL20-stimulated. actives 0.49% (n = 340,000). inhibition, % at 20 µM. P51684;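 active = compounds whose inhibition of the agonist-driven luminescence signal at 20 µM reaches about 50%, limit read from the data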;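 note: cells stimulated with CCL20 at 14 nM final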
APJ antag conf: APJ receptor antagonism confirmation; shares compounds with APJ antag; APJ beta-arrestin recruitment, luminescence, antagonist mode; inhibition, % at 20 µM; actives 66% (n = 950); AID 2766; in the data active = inhibition above about 50%
A number is an active result.

For C/C(=N\OC(=O)C1CC1)C1CC1c1ccc(F)cc1 (stereo unspecified) the results were APJ agonist inactive, APJ antag inactive, CXCR6 block inactive, EBI2 antag inactive and CCR6 antag inactive.
Screening COc1ccc(/C=N\Nc2ccc([N+](=O)[O-])cc2)c(C(=O)O)c1OC returned APJ agonist inactive, APJ antag 47, CXCR6 block inactive, EBI2 antag inactive, CCR6 antag inactive and APJ antag conf 60.
Screening O=C1C2C3CCCC3=C3CCCC3C2C(=O)N1c1cccc(Cl)c1 (stereo unspecified) returned APJ agonist inactive, APJ antag 44, CXCR6 block inactive, EBI2 antag inactive, CCR6 antag inactive and APJ antag conf inactive.
For O=C(CCCC(=O)OCC(=O)c1ccc(Cl)cc1Cl)Nc1cc(C(F)(F)F)ccc1Cl the results were APJ agonist inactive, APJ antag 43, CXCR6 block inactive, EBI2 antag inactive, CCR6 antag 72 and APJ antag conf 55.
O=C(c1nnsc1S(=O)(=O)c1ccc(Cl)cc1)N1CCOCC1 was read as APJ agonist inactive, APJ antag inactive, CXCR6 block inactive, EBI2 antag inactive and CCR6 antag inactive.
For CC1(C)C(c2ccccc2)=NC(c2ccc(Br)cc2)N1O (stereo unspecified) the results were APJ agonist inactive, APJ antag 77, CXCR6 block inactive, EBI2 antag inactive, CCR6 antag 58 and APJ antag conf inactive.
Cc1ccc(NC(=O)CCNS(=O)(=O)c2ccc3c(c2)CCC(=O)N3)c(Br)c1 was read as APJ agonist inactive, APJ antag 41, CXCR6 block inactive, EBI2 antag inactive, CCR6 antag inactive and APJ antag conf inactive.
C/C(=C\C(=O)c1ccc(Br)cc1)NNC(=O)c1ccc(O)cc1 was read as APJ agonist inactive, APJ antag inactive, CXCR6 block inactive, EBI2 antag inactive and CCR6 antag inactive.
For COc1ccc(CC(=O)OC(C)C(=O)c2ccc(C)cc2)cc1 (stereo unspecified) the results were APJ agonist inactive, APJ antag inactive, CXCR6 block inactive, EBI2 antag inactive and CCR6 antag inactive.
CCN1/C(=C/c2ccc3ccccc3[n+]2CC)C=Cc2ccccc21 was read as APJ agonist inactive, APJ antag 54, CXCR6 block 55, EBI2 antag inactive, CCR6 antag 61 and APJ antag conf 94.
For CC(C)(C)n1nnnc1C(c1ccccc1OC(F)(F)F)N1CCN(C/C=C/c2ccccc2)CC1 (stereo unspecified) the results were CXCR6 block inactive and EBI2 antag inactive.
Screening COc1cc(/C=C2\SC(c3ccc(C)cc3)=NC2=O)cc(OC)c1O returned APJ agonist inactive, APJ antag 56, CXCR6 block inactive, EBI2 antag inactive, CCR6 antag 65 and APJ antag conf 77.
`Fc1cc2ncn(Cc3ccccc3)c2cc1F` gave APJ agonist inactive, APJ antag 61, CXCR6 block inactive, EBI2 antag inactive, CCR6 antag inactive and APJ antag conf inactive.
`C=CC[C@@H](CC(=O)N(CCO)Cc1ccccc1)C(=O)N[C@H](COC(=O)[C@@H](CC=C)CC(=O)OC(C)(C)C)C(C)(C)C` gave APJ agonist inactive, APJ antag inactive, CXCR6 block inactive, EBI2 antag inactive and CCR6 antag inactive.
Screening O=C1N[C@@H](Cc2ccccc2)COC(=O)[C@@H](Cc2ccc(F)cc2)C/C=C\C[C@@H]1CC(=O)N(CCO)Cc1ccccc1 returned APJ agonist inactive, APJ antag inactive, CXCR6 block inactive, EBI2 antag inactive and CCR6 antag inactive.
Screening C[C@H](CO)N1C[C@H](C)[C@@H](CN(C)S(C)(=O)=O)Oc2ccc(NC(=O)Nc3ccccc3)cc2C1=O returned APJ agonist inactive, APJ antag inactive, CXCR6 block inactive, EBI2 antag inactive and CCR6 antag inactive.
Screening COc1cccc2cc(C(=O)C3=C(O)C(=O)N(CCN4CCOCC4)C3c3cccs3)oc12 (stereo unspecified) returned APJ agonist inactive, APJ antag 56, CXCR6 block inactive, EBI2 antag inactive, CCR6 antag inactive and APJ antag conf inactive.
`Cc1ccc(NS(=O)(=O)c2cc([N+](=O)[O-])ccc2N/N=C/c2sc(N3CCOCC3)nc2-c2ccccc2)c(C)c1` gave APJ agonist inactive, APJ antag 68, CXCR6 block 49, EBI2 antag inactive, CCR6 antag 60 and APJ antag conf 119.
For COc1cccc(N2CC(C)Cn3c2nc2c3c(=O)n(CCN3CCOCC3)c(=O)n2C)c1 (stereo unspecified) the results were APJ agonist inactive, APJ antag 42, CXCR6 block inactive, EBI2 antag inactive, CCR6 antag inactive and APJ antag conf 62.
COc1cccc(NC(=S)Nc2ccc(Br)cc2Cl)c1 was read as APJ agonist inactive, APJ antag inactive, CXCR6 block inactive, EBI2 antag inactive and CCR6 antag inactive.
`CCc1nc2ccc(C(=O)Nc3cc(-c4ccccc4)ccc3OC)cn2c1N(C)CCCc1ccccc1` gave CXCR6 block inactive and EBI2 antag inactive.
CC1(C)CC2(CC(c3ccccc3F)c3cc(Cl)c(O)cc3O2)NC(=S)N1 (stereo unspecified) was read as APJ agonist inactive, APJ antag 48, CXCR6 block inactive, EBI2 antag inactive, CCR6 antag inactive and APJ antag conf 112.
O=C(NCCc1ccccc1)C1CCC(Cn2c(=O)c3ccccc3n(Cc3cccc(Cl)c3)c2=O)CC1 (stereo unspecified) was read as APJ agonist inactive, APJ antag inactive, CXCR6 block inactive, EBI2 antag inactive and CCR6 antag inactive.
O=C1N/C(=N\S(=O)(=O)Cc2ccccc2)S/C1=C/c1cc([N+](=O)[O-])ccc1O was read as APJ agonist inactive, APJ antag 41, CXCR6 block inactive, EBI2 antag inactive, CCR6 antag inactive and APJ antag conf 55.
`COc1cc(/C=N/NC(=O)c2ccc(NC(=O)C3CCCCC3)cc2)ccc1O` gave APJ agonist inactive, APJ antag 48, CXCR6 block inactive, EBI2 antag inactive, CCR6 antag inactive and APJ antag conf inactive.
`Nc1c(N2CCN(c3ccccc3)CC2)c2ccccc2oc1=O` gave APJ agonist inactive, APJ antag 46, CXCR6 block inactive, EBI2 antag inactive, CCR6 antag 60 and APJ antag conf 57.
`COc1ccc(NC(=S)N(CCC(C)C)C2CCN(C(C)C)CC2)cc1` gave APJ agonist inactive, APJ antag inactive, CXCR6 block inactive, EBI2 antag inactive and CCR6 antag inactive.
`Cc1ccc(NC(=S)N/N=C2/CCCCc3ccccc32)cc1` gave APJ agonist inactive, APJ antag inactive, CXCR6 block inactive, EBI2 antag inactive and CCR6 antag inactive.
`Nc1cc(S(=O)(=O)O)cc2ccc(S(=O)(=O)O)cc12` gave CXCR6 block inactive, EBI2 antag inactive and CCR6 antag inactive.
`CCC(=O)Nc1ccc2ccccc2c1` gave APJ agonist inactive, APJ antag inactive, CXCR6 block inactive, EBI2 antag inactive and CCR6 antag inactive.
